Test results: ChEMBL document CHEMBL5724801, “EUbOPEN Chemogenomics Library - Multiplex” (2024)
Values joined by “and” are separate entries in the source; they are usually repeats but may differ in a detail not shown here. Equal entries are not always repeated.

System: Fibroblast
Test: Multiplex assay against human fibroblast
Type: toxicity, cell-based
Procedure, shortened: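 Live cells carried four stains from seeding: Hoechst33342, BioTracker Green Microtubule Cytoskeleton Dye, MitoTracker Red and Annexin V Alexa Fluor 680. They were imaged on a CQ1 microscope at 37°C and 5% CO2 after compound addition. Using CellPathfinder machine-learning gating, cells were split into Hoechst high-intensity objects or normal cells, normal cells into healthy, pyknosed or fragmented nuclei, and pyknosed cells into mitotic or apoptotic; tubulin, mitochondrial-mass and membrane-permeability phenotypes are per cents of healthy-nucleus cells.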

[1] = 12 h, 1 µM, compound concentration 1 uM
[2] = 12 h, 10 µM, compound concentration 10 uM
[3] = 24 h, 1 µM, compound concentration 1 uM
[4] = 24 h, 10 µM, compound concentration 10 uM
[5] = 48 h, 1 µM, compound concentration 1 uM
[6] = 48 h, 10 µM, compound concentration 10 uM

## O=S(=O)(c1ccccc1)c1cnc2c(N3CCNCC3)cccc2c1 [INTEPIRDINE]
[1]
  Population Apoptotic (%): 50% and 34%
  Population Fragmented Nuclei (%): 23% and 28%
  Population Healthy Nuclei (%): 67% and 47%
  Population Hoechst High Intensity Objects (%): 3% and 4%
  Population Membrane Permeable-Phenotype (%): 0% and 7%
  Population Mitochondria Different-Phenotype (%): 2% and 7%
  Population Mitotic Cells (%): 50% and 65%
  Population Normal (%): 96% and 95%
  Population Pyknosed Nuclei (%): 9% and 24%
  Population Tubulin-Different-Phenotype (%): 26% and 61%
  Total Cell Count: 212 and 148
[2]
  Population Apoptotic (%): 75% and 61%
  Population Fragmented Nuclei (%): 22% and 43%
  Population Healthy Nuclei (%): 62% and 40%
  Population Hoechst High Intensity Objects (%): 1% and 6%
  Population Membrane Permeable-Phenotype (%): 1% and 5%
  Population Mitochondria Different-Phenotype (%): 8% and 13%
  Population Mitotic Cells (%): 25% and 38%
  Population Normal (%): 98% and 93%
  Population Pyknosed Nuclei (%): 14% and 16%
  Population Tubulin-Different-Phenotype (%): 44% and 68%
  Total Cell Count: 138 and 136
[3]
  Population Apoptotic (%): 54% and 41%
  Population Fragmented Nuclei (%): 16% and 32%
  Population Healthy Nuclei (%): 72% and 44%
  Population Hoechst High Intensity Objects (%): 5% and 0%
  Population Membrane Permeable-Phenotype (%): 2% and 1%
  Population Mitochondria Different-Phenotype (%): 4%
  Population Mitotic Cells (%): 45% and 58%
  Population Normal (%): 94% and 99%
  Population Pyknosed Nuclei (%): 10% and 24%
  Population Tubulin-Different-Phenotype (%): 28% and 59%
  Total Cell Count: 212 and 151
[4]
  Population Apoptotic (%): 40% and 91%
  Population Fragmented Nuclei (%): 28% and 39%
  Population Healthy Nuclei (%): 65% and 50%
  Population Hoechst High Intensity Objects (%): 1% and 4%
  Population Membrane Permeable-Phenotype (%): 0% and 3%
  Population Mitochondria Different-Phenotype (%): 7% and 15%
  Population Normal (%): 98% and 95%
  Population Pyknosed Nuclei (%): 6% and 10%
  Population Tubulin-Different-Phenotype (%): 50% and 67%
  Total Cell Count: 152 and 123
[5]
  Population Apoptotic (%): 66% and 52%
  Population Fragmented Nuclei (%): 22% and 39%
  Population Healthy Nuclei (%): 69% and 45%
  Population Hoechst High Intensity Objects (%): 5% and 3%
  Population Membrane Permeable-Phenotype (%): 0% and 1%
  Population Mitochondria Different-Phenotype (%): 2%
  Population Mitotic Cells (%): 33% and 48%
  Population Normal (%): 94% and 96%
  Population Pyknosed Nuclei (%): 7% and 15%
  Population Tubulin-Different-Phenotype (%): 34% and 54%
  Total Cell Count: 213 and 170
[6]
  Population Apoptotic (%): 63% and 40%
  Population Fragmented Nuclei (%): 23% and 48%
  Population Healthy Nuclei (%): 67% and 38%
  Population Hoechst High Intensity Objects (%): 3% and 6%
  Population Membrane Permeable-Phenotype (%): 1% and 6%
  Population Mitochondria Different-Phenotype (%): 15% and 6%
  Population Mitotic Cells (%): 36% and 60%
  Population Normal (%): 96% and 93%
  Population Pyknosed Nuclei (%): 8% and 12%
  Population Tubulin-Different-Phenotype (%): 47% and 57%
  Total Cell Count: 139 and 125

## C=C(C)[C@H]1CN[C@H](C(=O)O)[C@H]1CC(=O)O [KAINIC ACID]
[1]
  Population Fragmented Nuclei (%): 7.74% and 5.42%
  Population Healthy Nuclei (%): 70.97% and 80.83%
  Population Hoechst High Intensity Objects (%): 0%
  Population Membrane Permeable-Phenotype (%): 7.27% and 2.58%
  Population Mitochondria Different-Phenotype (%): 7.27% and 10.31%
  Population Mitotic Cells (%): 93.94% and 72.73%
  Population Normal (%): 100%
  Population Pyknosed Nuclei (%): 21.29% and 13.75%
  Population Tubulin-Different-Phenotype (%): 10% and 19.07%
  Total Cell Count: 155 and 240
[2]
  Population Apoptotic (%): 8.57% and 22.92%
  Population Fragmented Nuclei (%): 7.35% and 3.47%
  Population Healthy Nuclei (%): 75.49% and 77.99%
  Population Hoechst High Intensity Objects (%): 0%
  Population Membrane Permeable-Phenotype (%): 5.19% and 2.97%
  Population Mitochondria Different-Phenotype (%): 6.49% and 10.89%
  Population Mitotic Cells (%): 91.43% and 77.08%
  Population Normal (%): 100%
  Population Pyknosed Nuclei (%): 17.16% and 18.53%
  Population Tubulin-Different-Phenotype (%): 11.04% and 20.3%
  Total Cell Count: 204 and 259
[3]
  Population Apoptotic (%): 13.51% and 31.58%
  Population Fragmented Nuclei (%): 7.78% and 7.44%
  Population Healthy Nuclei (%): 71.67% and 84.71%
  Population Hoechst High Intensity Objects (%): 0%
  Population Membrane Permeable-Phenotype (%): 3.88% and 1.46%
  Population Mitochondria Different-Phenotype (%): 0.78% and 5.37%
  Population Mitotic Cells (%): 86.49% and 68.42%
  Population Normal (%): 100%
  Population Pyknosed Nuclei (%): 20.56% and 7.85%
  Total Cell Count: 180 and 242
[4]
  Population Apoptotic (%): 5.41% and 14.29%
  Population Fragmented Nuclei (%): 8.53% and 4.49%
  Population Healthy Nuclei (%): 73.93% and 85.02%
  Population Hoechst High Intensity Objects (%): 0%
  Population Membrane Permeable-Phenotype (%): 8.33% and 2.64%
  Population Mitochondria Different-Phenotype (%): 4.49% and 3.52%
  Population Mitotic Cells (%): 94.59% and 85.71%
  Population Normal (%): 100%
  Population Pyknosed Nuclei (%): 17.54% and 10.49%
  Population Tubulin-Different-Phenotype (%): 17.31% and 18.5%
  Total Cell Count: 211 and 267
[5]
  Population Apoptotic (%): 0% and 25%
  Population Fragmented Nuclei (%): 7.94% and 4.31%
  Population Healthy Nuclei (%): 88.89% and 87.84%
  Population Hoechst High Intensity Objects (%): 0%
  Population Membrane Permeable-Phenotype (%): 0.6% and 1.34%
  Population Mitochondria Different-Phenotype (%): 15.48% and 5.36%
  Population Mitotic Cells (%): 100% and 75%
  Population Normal (%): 100%
  Population Pyknosed Nuclei (%): 3.17% and 7.84%
  Total Cell Count: 189 and 255
[6]
  Population Apoptotic (%): 36.36% and 23.53%
  Population Fragmented Nuclei (%): 9.7% and 6.92%
  Population Healthy Nuclei (%): 85.65% and 86.54%
  Population Hoechst High Intensity Objects (%): 0%
  Population Membrane Permeable-Phenotype (%): 2.96% and 2.22%
  Population Mitotic Cells (%): 63.64% and 76.47%
  Population Normal (%): 100%
  Population Pyknosed Nuclei (%): 4.64% and 6.54%
  Total Cell Count: 237 and 260
